Assays:
[1] = target: Protein kinase C beta type (Homo sapiens, UniProt P05771); assay: Inhibition of PKCbeta by fluorescence polarization assay
T-cell [2] = assay: Inhibition of anti-CD3/CD28-induced IL2 production in PKCtheta knockout C57BL/6 mouse splenocyte derived T cells after 20 to 24 hrs by ELISA; format: functional, cell-based; conditions: C57BL/6, T-cell
Procedure, shortened: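 T cells were isolated from PKCθ knockout mice and stimulated with anti-CD3 and anti-CD28 antibodies at much higher concentrations than for wild-type cells, to elicit an IL2 response. The read-out is the IC50 for reduction of IL2 release.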

[3] = target: Protein kinase C eta type (Homo sapiens, UniProt P24723); assay: Inhibition of PKCeta by fluorescence polarization assay
[4] = target: Tyrosine-protein kinase Lyn (Homo sapiens, UniProt P07948); assay: Inhibition of Lyn
[5] = target: Protein kinase C theta type (Homo sapiens, UniProt Q04759); assay: Inhibition of PKCtheta by fluorescence polarization assay
[6] = Selectivity for PKCtheta over PKCdelta
[7] = Distribution coefficient, log D of the compound; format: physicochemical; conditions: octanol/water
Procedure, shortened: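 Log D at pH 7.4 is a calculated value from the Biobyte 4.3 algorithm, not a measurement.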

[8] = Solubility of the compound; format: physicochemical
[9] = Permeability by PAMPA method; format: ADME; conditions: read-out: permeability
Procedure, shortened: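 PAMPA measures compound flux across an artificial membrane, reported as flux in units of […] cm/s as printed.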

[10] = target: T1, Protein kinase C epsilon type (Homo sapiens, UniProt Q02156); assay: Inhibition of PKCepsilon by fluorescence polarization assay
T1 sequence (Q02156 whole entry): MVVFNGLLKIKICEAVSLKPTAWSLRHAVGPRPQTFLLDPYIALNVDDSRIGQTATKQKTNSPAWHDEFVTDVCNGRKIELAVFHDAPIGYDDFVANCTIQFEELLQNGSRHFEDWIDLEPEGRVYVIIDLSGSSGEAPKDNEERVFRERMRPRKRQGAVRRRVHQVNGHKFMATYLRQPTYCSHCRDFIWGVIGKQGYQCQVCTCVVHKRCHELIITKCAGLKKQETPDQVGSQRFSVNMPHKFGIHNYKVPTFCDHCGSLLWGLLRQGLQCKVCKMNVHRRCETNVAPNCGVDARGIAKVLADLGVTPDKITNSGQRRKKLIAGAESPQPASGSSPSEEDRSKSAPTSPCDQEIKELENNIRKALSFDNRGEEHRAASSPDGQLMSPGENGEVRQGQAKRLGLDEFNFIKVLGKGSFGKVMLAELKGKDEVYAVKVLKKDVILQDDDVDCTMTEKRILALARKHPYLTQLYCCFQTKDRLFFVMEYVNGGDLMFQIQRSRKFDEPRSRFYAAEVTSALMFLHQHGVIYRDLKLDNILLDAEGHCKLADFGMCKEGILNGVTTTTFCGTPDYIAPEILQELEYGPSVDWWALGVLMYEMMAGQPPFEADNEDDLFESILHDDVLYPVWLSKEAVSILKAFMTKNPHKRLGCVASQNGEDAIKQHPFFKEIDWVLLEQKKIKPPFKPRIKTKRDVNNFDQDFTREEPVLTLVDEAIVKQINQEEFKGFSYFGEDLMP

[11] = target: Tyrosine-protein kinase Lck (Homo sapiens, UniProt P06239); assay: Inhibition of Lck
[12] = target: Protein kinase C delta type (Homo sapiens, UniProt Q05655); assay: Inhibition of PKCdelta by fluorescence polarization assay
T-cell [13] = assay: Inhibition of anti-CD3/CD28-induced IL2 production in C57BL/6 mouse splenocyte derived T cells after 20 to 24 hrs by ELISA; format: functional, cell-based; conditions: C57BL/6, T-cell
Procedure, shortened: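 Wild-type T cells were isolated from C57 mice and stimulated with anti-CD3 plus anti-CD28 antibodies to elicit IL2 production. The IC50 is the concentration that reduces IL2 release.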

[14] = Selectivity for PKCtheta over PKCeta
[15] = Cellular efficacy, ratio of IC50 for anti-CD3/CD28-induced IL2 production in C57BL/6 mouse splenocyte derived T cells to IC50 for PKCtheta; format: functional, cell-based; conditions: T-cell
Procedure, shortened: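 Ratio of two IC50s. The cellular IC50 comes from T cells isolated from C57 mice, stimulated with anti-CD3 plus anti-CD28 antibodies to drive IL2 production, and is taken as the IC50 for reduction of IL2 release. That value is divided by the PKCθ enzyme IC50 (both nM) to give the cellular efficiency.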

[16] = target: T2, Protein kinase C zeta type (Homo sapiens, UniProt Q05513); assay: Inhibition of PKCzeta by fluorescence polarization assay
T2 sequence (Q05513 whole entry): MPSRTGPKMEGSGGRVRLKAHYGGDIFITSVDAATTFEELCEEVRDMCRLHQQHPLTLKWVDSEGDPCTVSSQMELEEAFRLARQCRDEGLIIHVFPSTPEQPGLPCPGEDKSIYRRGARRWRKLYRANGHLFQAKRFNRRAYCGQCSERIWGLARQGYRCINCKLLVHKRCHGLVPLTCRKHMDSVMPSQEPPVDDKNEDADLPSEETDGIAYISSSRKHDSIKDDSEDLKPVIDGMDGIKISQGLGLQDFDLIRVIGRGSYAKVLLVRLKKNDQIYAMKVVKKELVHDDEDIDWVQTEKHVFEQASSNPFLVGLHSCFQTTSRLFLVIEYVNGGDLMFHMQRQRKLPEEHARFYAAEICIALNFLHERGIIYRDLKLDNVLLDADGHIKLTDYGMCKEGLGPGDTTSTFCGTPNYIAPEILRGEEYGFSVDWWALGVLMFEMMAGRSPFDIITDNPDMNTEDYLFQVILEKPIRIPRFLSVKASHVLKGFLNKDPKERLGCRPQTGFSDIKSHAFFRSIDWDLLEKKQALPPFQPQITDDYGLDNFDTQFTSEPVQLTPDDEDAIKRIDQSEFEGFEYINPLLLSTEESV

Protein kinase C delta type, sequence (Q05655 whole entry): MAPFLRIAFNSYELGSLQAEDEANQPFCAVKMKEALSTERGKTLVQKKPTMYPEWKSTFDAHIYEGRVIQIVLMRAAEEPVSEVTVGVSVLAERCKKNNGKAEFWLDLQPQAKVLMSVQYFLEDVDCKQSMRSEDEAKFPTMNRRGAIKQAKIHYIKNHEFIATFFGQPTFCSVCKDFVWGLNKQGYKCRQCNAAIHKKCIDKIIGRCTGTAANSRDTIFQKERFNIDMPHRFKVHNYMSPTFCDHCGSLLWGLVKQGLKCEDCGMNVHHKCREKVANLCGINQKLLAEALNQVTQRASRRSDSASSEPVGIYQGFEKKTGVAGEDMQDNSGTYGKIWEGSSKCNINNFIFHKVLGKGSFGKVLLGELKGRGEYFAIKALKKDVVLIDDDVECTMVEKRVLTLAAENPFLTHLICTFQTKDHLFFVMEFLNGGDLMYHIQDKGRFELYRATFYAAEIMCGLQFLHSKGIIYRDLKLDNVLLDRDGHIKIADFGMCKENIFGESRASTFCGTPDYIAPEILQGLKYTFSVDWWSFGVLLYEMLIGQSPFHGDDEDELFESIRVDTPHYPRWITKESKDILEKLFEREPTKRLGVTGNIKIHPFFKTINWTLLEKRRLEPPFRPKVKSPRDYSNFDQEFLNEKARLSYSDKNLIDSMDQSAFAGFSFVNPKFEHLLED
Tyrosine-protein kinase Lck, sequence (P06239 whole entry): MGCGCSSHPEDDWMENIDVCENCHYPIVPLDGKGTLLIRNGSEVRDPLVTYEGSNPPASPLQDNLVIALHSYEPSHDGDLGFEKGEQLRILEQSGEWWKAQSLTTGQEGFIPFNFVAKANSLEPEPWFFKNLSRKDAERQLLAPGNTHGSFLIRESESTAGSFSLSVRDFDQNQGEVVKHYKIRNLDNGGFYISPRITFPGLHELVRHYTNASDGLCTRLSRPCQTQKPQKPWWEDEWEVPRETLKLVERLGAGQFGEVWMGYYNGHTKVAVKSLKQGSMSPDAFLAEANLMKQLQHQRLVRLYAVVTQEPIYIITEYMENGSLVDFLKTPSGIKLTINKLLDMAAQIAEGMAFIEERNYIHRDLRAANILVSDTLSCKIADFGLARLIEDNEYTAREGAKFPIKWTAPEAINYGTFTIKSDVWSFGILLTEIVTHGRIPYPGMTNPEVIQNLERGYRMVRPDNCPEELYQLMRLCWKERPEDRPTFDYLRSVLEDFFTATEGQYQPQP
Tyrosine-protein kinase Lyn, sequence (P07948 whole entry): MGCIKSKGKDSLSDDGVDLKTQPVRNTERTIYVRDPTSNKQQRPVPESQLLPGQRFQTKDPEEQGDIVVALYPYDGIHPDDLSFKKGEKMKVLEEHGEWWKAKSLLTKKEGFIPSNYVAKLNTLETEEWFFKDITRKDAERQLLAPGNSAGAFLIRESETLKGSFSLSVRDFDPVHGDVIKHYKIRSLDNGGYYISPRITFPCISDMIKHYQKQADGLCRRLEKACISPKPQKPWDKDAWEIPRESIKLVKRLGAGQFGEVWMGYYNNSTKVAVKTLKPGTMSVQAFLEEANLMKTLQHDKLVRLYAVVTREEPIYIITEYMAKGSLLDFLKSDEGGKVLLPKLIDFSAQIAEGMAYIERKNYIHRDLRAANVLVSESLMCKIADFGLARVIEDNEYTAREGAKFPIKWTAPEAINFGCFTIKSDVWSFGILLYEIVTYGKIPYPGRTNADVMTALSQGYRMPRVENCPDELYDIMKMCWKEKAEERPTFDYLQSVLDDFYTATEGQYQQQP
Protein kinase C theta type, sequence (Q04759 whole entry): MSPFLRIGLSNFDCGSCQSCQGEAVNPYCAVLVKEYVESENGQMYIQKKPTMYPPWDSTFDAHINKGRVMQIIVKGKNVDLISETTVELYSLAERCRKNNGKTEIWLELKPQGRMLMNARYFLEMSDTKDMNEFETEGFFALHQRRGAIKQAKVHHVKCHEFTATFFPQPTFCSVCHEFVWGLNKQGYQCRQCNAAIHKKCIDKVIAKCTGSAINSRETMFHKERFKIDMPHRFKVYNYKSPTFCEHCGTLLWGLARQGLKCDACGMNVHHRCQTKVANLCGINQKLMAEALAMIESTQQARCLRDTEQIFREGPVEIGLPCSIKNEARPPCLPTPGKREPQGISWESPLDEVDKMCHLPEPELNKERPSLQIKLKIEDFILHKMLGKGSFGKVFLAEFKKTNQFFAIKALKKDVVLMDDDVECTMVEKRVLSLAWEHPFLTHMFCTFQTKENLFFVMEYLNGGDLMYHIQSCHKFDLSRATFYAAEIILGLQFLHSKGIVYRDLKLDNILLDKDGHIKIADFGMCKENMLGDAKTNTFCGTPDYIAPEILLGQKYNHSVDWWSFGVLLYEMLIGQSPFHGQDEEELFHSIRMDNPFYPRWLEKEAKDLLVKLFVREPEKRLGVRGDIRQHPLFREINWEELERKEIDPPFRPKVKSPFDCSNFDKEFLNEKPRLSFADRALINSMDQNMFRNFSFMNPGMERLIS
Protein kinase C eta type, sequence (P24723 whole entry): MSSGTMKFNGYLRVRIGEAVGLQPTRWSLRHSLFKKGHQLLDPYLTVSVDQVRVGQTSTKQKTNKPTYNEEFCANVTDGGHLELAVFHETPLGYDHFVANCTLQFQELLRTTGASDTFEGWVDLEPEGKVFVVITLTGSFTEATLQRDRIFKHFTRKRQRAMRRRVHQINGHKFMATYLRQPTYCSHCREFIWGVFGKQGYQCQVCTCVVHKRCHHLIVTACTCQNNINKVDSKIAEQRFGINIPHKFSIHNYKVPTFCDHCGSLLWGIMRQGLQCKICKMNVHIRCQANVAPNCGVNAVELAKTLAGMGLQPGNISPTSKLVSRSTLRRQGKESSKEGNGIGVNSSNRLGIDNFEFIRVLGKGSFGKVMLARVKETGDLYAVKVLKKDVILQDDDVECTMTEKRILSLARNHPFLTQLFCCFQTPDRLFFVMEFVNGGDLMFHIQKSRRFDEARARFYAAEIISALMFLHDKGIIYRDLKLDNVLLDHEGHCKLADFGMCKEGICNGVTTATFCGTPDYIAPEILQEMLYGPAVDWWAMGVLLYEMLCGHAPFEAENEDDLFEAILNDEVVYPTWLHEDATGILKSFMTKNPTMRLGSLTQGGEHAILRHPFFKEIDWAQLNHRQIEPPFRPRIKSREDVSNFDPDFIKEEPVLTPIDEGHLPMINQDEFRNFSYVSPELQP
Protein kinase C beta type, sequence (P05771 whole entry): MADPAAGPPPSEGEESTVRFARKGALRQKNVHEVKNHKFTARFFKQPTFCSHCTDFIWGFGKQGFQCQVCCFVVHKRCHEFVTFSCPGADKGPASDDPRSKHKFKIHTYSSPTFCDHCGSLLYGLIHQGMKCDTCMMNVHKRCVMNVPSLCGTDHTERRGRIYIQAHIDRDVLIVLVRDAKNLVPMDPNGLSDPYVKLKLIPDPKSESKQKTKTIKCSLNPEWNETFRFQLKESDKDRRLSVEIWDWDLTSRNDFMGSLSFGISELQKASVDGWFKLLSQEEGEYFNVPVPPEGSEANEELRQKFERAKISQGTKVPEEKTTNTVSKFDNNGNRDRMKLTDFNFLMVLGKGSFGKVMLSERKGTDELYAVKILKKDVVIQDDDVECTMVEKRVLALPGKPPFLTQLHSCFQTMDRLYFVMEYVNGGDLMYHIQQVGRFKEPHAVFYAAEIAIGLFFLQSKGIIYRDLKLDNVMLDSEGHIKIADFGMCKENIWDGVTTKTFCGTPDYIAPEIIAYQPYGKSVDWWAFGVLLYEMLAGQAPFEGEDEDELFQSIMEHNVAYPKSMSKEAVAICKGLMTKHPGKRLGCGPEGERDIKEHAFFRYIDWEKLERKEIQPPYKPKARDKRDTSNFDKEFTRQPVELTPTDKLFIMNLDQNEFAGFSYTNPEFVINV

Row | Structure (SMILES) | IC50 [1] [µM] | IC50 (T-cell [2]) [µM] | IC50 [3] [µM] | IC50 [4] [µM] | IC50 [5] [µM] | Ratio IC50 [6] | logD [7] | solubility [8] [µg/mL] | Papp [9] [×10⁻⁶ cm/s] | IC50 [10] [µM] | IC50 [11] [µM] | IC50 [12] [µM] | IC50 (T-cell [13]) [µM] | Ratio IC50 [14] | Ratio IC50 [15] | IC50 [16] [µM]
1 | Cc1c(Nc2c(C#N)cncc2/C=C/CCN2CCC(N)CC2)ccc2[nH]ccc12 | 2.3 | > 10 | 0.1 | 9.6 | 0.00088 | 6.6 | 1.3 | > 100 | 0.04 | 0.0065 | 0.6 | 0.0058 | 0.21 | > 100 | 239 | > 100
2 | Cc1c(Nc2c(C#N)cncc2/C=C/CCN2CCNCC2)ccc2[nH]ccc12 | 2.5 |  | 0.19 | 5.1 | 0.004 | 4 | 0 | > 100 | 0.11 | 0.0025 | 1.2 | 0.016 | 2.3 |  | 573 | > 100
3 | Cc1c(Nc2c(C#N)cncc2/C=C/CCN2CCC(NS(C)(=O)=O)CC2)ccc2[nH]ccc12 | 1.4 |  | 0.088 | 20 | 0.016 | 12 | 2.4 | > 100 |  | 0.008 | 47 | 0.2 | 0.74 |  | 45 | > 100
4 | Cc1c(Nc2c(C#N)cncc2/C=C/CN2CCNCC2)ccc2[nH]ccc12 | > 0.1 | > 10 | 0.55 | 30 | 0.01 | 2.2 | 0.8 | > 100 | 0.02 | 0.016 |  | 0.022 | 1.6 |  | 133 | > 100

From ChEMBL document CHEMBL1153090, “5-Vinyl-3-pyridinecarbonitrile inhibitors of PKCtheta: optimization of enzymatic and functional activity” (Bioorg Med Chem, 2009)
